Reference: ChEMBL document CHEMBL1122866, “3-Phenyl-1-indanamines. Potential antidepressant activity and potent inhibition of dopamine, norepinephrine, and serotonin uptake” (J Med Chem, 1985)

Experiments:
Type in all cases: functional
Mus musculus [1] = organism: Mus musculus; test: Compound was tested for antagonistic activity against 5-HTP-induced potentiation in mice
Method in brief: (§1)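 Mice dosed intraperitoneally; the result is reported as the ED50 in μmol/kg with a range in parentheses. Test compounds are racemates of >95% isomeric purity by TLC.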

Mus musculus [2] = organism: Mus musculus; test: Antagonistic activity against tetrabenazine-induced ptosis in mice; method in brief: as §1
[3] = biological target: Norepinephrine transporter (Rattus norvegicus, UniProt Q9WTR4); test: Inhibition of noradrenaline uptake in rat synaptosomal fraction
Method in brief: (§2)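 Synaptosomal uptake of DA, NE or 5-HT measured. The IC50 is in nM and is the mean of at least two determinations, each using five test concentrations in triplicate.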

[4] = biological target: Sodium-dependent dopamine transporter (Rattus norvegicus, UniProt P23977); test: Inhibition of dopamine uptake in rat synaptosomal fraction
[5] = biological target: Sodium-dependent serotonin transporter (Rattus norvegicus, UniProt P31652); test: Inhibition of 5-HT uptake in rat synaptosomal fraction; method in brief: as §2
Sodium-dependent serotonin transporter, sequence (P31652 whole entry): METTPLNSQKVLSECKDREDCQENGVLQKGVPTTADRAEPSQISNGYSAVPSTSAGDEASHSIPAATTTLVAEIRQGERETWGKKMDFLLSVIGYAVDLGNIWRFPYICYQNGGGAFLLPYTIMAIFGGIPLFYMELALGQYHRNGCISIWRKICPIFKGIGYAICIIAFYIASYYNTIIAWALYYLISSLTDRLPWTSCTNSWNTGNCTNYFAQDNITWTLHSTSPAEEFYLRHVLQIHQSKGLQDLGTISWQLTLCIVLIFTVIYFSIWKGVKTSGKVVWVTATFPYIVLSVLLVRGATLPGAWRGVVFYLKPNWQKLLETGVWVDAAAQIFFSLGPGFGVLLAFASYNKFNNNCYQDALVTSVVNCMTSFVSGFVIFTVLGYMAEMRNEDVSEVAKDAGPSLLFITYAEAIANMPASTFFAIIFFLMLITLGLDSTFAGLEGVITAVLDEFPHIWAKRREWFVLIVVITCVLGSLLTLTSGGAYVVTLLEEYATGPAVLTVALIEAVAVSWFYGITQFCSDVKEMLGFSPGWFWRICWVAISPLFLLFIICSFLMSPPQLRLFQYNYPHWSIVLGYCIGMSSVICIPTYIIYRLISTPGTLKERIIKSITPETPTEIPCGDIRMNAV

Norepinephrine transporter, sequence (Q9WTR4 whole entry): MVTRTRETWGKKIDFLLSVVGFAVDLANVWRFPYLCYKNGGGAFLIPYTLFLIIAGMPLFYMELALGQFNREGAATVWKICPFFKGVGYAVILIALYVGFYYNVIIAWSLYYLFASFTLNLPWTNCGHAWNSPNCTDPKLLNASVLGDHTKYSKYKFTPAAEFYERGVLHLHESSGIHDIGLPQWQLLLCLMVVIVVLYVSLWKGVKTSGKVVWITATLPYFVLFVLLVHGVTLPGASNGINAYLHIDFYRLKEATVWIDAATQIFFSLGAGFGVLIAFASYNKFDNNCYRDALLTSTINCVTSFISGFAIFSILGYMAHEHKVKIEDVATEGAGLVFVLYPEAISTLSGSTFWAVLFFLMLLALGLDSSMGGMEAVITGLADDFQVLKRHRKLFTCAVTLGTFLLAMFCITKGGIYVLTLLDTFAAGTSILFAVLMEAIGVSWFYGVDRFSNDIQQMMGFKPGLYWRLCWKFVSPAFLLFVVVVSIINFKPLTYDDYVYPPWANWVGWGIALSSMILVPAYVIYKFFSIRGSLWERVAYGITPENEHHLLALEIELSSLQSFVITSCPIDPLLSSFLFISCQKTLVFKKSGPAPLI
Sodium-dependent dopamine transporter, sequence (P23977 whole entry): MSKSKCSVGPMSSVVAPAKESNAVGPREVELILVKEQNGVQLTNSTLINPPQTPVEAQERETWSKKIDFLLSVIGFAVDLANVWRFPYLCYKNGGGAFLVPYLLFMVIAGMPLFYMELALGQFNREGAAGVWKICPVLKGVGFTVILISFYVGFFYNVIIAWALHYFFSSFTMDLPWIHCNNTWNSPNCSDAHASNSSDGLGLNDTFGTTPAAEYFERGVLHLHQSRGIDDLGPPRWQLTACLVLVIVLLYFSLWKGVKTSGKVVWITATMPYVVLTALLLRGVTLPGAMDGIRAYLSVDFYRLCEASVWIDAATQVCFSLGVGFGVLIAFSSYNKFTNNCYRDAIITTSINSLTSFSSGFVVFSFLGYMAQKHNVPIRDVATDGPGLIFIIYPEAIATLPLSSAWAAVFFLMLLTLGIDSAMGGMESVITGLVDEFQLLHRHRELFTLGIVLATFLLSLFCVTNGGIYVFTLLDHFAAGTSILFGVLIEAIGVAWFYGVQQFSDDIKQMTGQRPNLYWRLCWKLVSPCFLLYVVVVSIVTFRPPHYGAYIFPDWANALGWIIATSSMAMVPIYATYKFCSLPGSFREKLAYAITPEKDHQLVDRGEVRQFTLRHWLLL

Question: For `COc1ccc2c(c1)C(N(C)C)CC2c1ccc(Cl)c(Cl)c1` (stereo in doubt; 53), which ED50 (Mus musculus [1]) is on record?
Answer: The ED50 was 14 µM/kg.

Question: And the ED50 (Mus musculus [2])?
Answer: The ED50 was 33 µM/kg.

Question: What about the IC50 [3] of the same compound?
Answer: The IC50 was 16 nM.

Question: What about the IC50 [4] of the same compound?
Answer: Its IC50 is 10 nM.

Question: And the IC50 [5]?
Answer: Its IC50 is 1.6 nM.

Question: What does the source list for `COc1ccc2c(c1)C(N(C)C)CC2c1ccc(Cl)c(Cl)c1` (stereo in doubt; 79)?
Answer: ED50 (Mus musculus [1]; Mus musculus, read-out: ED50): 7.4 µmol/kg; ED50 (Mus musculus [2]; Mus musculus, read-out: ED50): 34 µmol/kg; IC50 [3]: 3 nM; IC50 [4]: 15 nM; IC50 [5]: 2 nM

Question: Which results are given for `CNC1CC(c2ccc(Cl)c(Cl)c2)c2ccc(O)cc21` (stereo in doubt; 80)?
Answer: ED50 (Mus musculus [1]; Mus musculus, read-out: ED50): 59 µmol/kg; ED50 (Mus musculus [2]; Mus musculus, read-out: ED50): 15 µmol/kg; IC50 [3]: 6.3 nM; IC50 [4]: 4.1 nM; IC50 [5]: 0.11 nM

Question: For `CNCCCC1(c2ccccc2)OC(C)(C)c2ccccc21` (stereo not given) [TALOPRAM], which ED50 (Mus musculus [1]; Mus musculus, read-out: ED50) is on record?
Answer: The ED50 was 44 µmol/kg.

Question: What about the ED50 (Mus musculus [2]; Mus musculus, read-out: ED50) of the same compound?
Answer: The ED50 was 1.2 µmol/kg.

Question: And the IC50 [3]?
Answer: The IC50 was 2.9 nM.

Question: And the IC50 [4]?
Answer: Its IC50 is 44000 nM.

Question: And the IC50 [5]?
Answer: The IC50 was 1400 nM.
